Source: ChEMBL document CHEMBL1138657 (2004)
Converted amounts (≈) assume the structure as drawn.

How the values were obtained:
Candida albicans [1] = assay: Antifungal activity to cause 99% reduction of surviving cells range is equal to 8-32; assay type: functional, Fungi
Candida parapsilosis [2] = assay: Antifungal activity to inhibit Candida parapsilosis ATCC 22019; assay type: functional, Fungi; conditions: Lodderomyces parapsilosis
Candida parapsilosis [3] = assay: Minimum inhibitory concentration to inhibit Candida parapsilosis ATCC 22019; assay type: functional, Fungi; conditions: Lodderomyces parapsilosis
How it was run: (§1)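 Broth microdilution per NCCLS document against 20 C. albicans strains. […] MIC is reported in µg/mL as the arithmetic mean ± SD. MIC50 and MIC90 are the MICs at which 50% and 90% of isolates are inhibited. C. parapsilosis ATCC22019 was run as the QC strain.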

Candida albicans [4] = assay: Antifungal activity to cause 99% reduction of surviving cells in 90% isolates; assay type: functional, Fungi
Candida albicans [5] = assay: Minimum inhibitory concentration to inhibit Candida albicans strain range is equal to 2-8; assay type: functional, Fungi; how it was run: as §1
Candida albicans [6] = assay: Minimum inhibitory concentration to inhibit 50% of the isolates; assay type: functional, Fungi; how it was run: as §1
Candida albicans [7] = assay: Minimum inhibitory concentration to inhibit 90% of the isolates; assay type: functional, Fungi; how it was run: as §1
Candida albicans [8] = assay: Antifungal activity to cause 99% reduction of surviving cells in 50% isolates; assay type: functional, Fungi
K562 = assay: Cytotoxicity to reduce chronic myeloid leukemia K 562 cells; assay type: functional; conditions: Homo sapiens
How it was run: (§2)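 CC50 is the concentration in µM that reduces viability of human histiocytic lymphoma U937 or chronic myeloid leukemia K562 cells by 50%.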

U-937 = assay: Cytotoxicity to reduce human histolytic lymphoma U937 cells; assay type: functional; how it was run: as §2
Candida albicans [9] = assay: Antifungal activity to cause 99% reduction of surviving cells range is equal to 32-128; assay type: functional, Fungi
Candida albicans [10] = assay: Minimum inhibitory concentration to inhibit Candida albicans strain range is equal to 16-128; assay type: functional, Fungi; how it was run: as §1
Candida albicans [11] = assay: Antifungal activity to cause 99% reduction of surviving cells range is equal to 4-32; assay type: functional, Fungi
Candida albicans [12] = assay: Minimum inhibitory concentration to inhibit Candida albicans strain range is equal to 1-8; assay type: functional, Fungi; how it was run: as §1
Candida albicans [13] = assay: Minimum inhibitory concentration to inhibit Candida albicans strain range is equal to 1-4; assay type: functional, Fungi; how it was run: as §1
Candida albicans [14] = assay: Antifungal activity to cause 99% reduction of surviving cells range is equal to 2-16; assay type: functional, Fungi
Candida albicans [15] = assay: Antifungal activity to cause 99% reduction of surviving cells range is equal to 2-32; assay type: functional, Fungi
Candida albicans [16] = assay: Antifungal activity to cause 99% reduction of surviving cells range is equal to 16-128; assay type: functional, Fungi
Candida albicans [17] = assay: Minimum inhibitory concentration to inhibit Candida albicans strain range is equal to 8-64; assay type: functional, Fungi; how it was run: as §1
Candida albicans [18] = assay: Minimum inhibitory concentration to inhibit Candida albicans strain range is equal to 0.5-4; assay type: functional, Fungi; how it was run: as §1
Candida albicans [19] = assay: Antifungal activity to cause 99% reduction of surviving cells range is equal to 1-8; assay type: functional, Fungi
Candida albicans [20] = assay: Antifungal activity to cause 99% reduction of surviving cells range is equal to 8-16; assay type: functional, Fungi
Candida albicans [21] = assay: Antifungal activity to cause 99% reduction of surviving cells range is equal to 4-16; assay type: functional, Fungi
Candida albicans [22] = assay: Minimum inhibitory concentration to inhibit Candida albicans strain range is equal to 2-16; assay type: functional, Fungi
Candida albicans [23] = assay: Minimum inhibitory concentration to inhibit 50% of the isolates
Candida albicans [24] = assay: Minimum inhibitory concentration to inhibit Candida Albicans strain range is equal to 4-64; assay type: functional, Fungi; how it was run: as §1
Candida albicans [25] = assay: Minimum inhibitory concentration to inhibit Candida albicans strain range is equal to 0.125-64; assay type: functional, Fungi
Candida albicans [26] = assay: Antifungal activity to cause 99% reduction of surviving cells; assay type: functional, Fungi
Candida albicans [27] = assay: Antifungal activity to cause 99% reduction of surviving cells range is equal to 64-128; assay type: functional, Fungi
Candida albicans [28] = assay: Minimum inhibitory concentration to inhibit Candida albicans strain range is equal to 32-128; assay type: functional, Fungi

Row | Compound | MFC (Candida parapsilosis [2]) [µg/mL] | MIC (Candida parapsilosis [3]) [µg/mL] | MFC90 (Candida albicans [4]) [µg/mL] | MIC50 (Candida albicans [6]) [µg/mL] | MIC90 (Candida albicans [7]) [µg/mL] | MFC50 (Candida albicans [8]) [µg/mL] | CC50 (K562) [µM] | CC50 (U-937) [µM] | also measured
1 | Clc1ccc(COC(Cn2ccnc2)c2ccc(Cl)cc2Cl)cc1 (stereo unspecified) [ECONAZOLE] | 2 (≈ 5.24 µM) | 2 (≈ 5.24 µM) | 32 (≈ 83.8 µM) | 4 (≈ 10.5 µM) | 8 (≈ 21 µM) | 16 (≈ 41.9 µM) | 54.7 | 60 | MFC (Candida albicans [1]): < 32 µg/mL; MIC (Candida albicans [5]): < 8 µg/mL
2 | FC(F)(F)c1ccc(OC(CCn2ccnc2)c2ccccc2)cc1 (stereo unspecified) | 16 (≈ 46.2 µM) | 4 (≈ 11.5 µM) | 128 (≈ 370 µM) | 64 (≈ 185 µM) | 128 (≈ 370 µM) | 64 (≈ 185 µM) | 71 | 86 | MFC (Candida albicans [9]): < 128 µg/mL; MIC (Candida albicans [10]): < 128 µg/mL
3 | Clc1ccc(COC(Cn2ccnc2)c2ccc(Cl)cc2Cl)c(Cl)c1 (stereo unspecified) [MICONAZOLE] | 0.5 (≈ 1.2 µM) | 1 (≈ 2.4 µM) | 16 (≈ 38.4 µM) | 4 (≈ 9.61 µM) | 4 (≈ 9.61 µM) | 8 (≈ 19.2 µM) | 39.3 | 40 | MFC (Candida albicans [11]): < 32 µg/mL; MIC (Candida albicans [12]): < 8 µg/mL
4 | Cc1ccc(C(CCn2ccnc2)Oc2ccc(Cl)cc2Cl)cc1 (stereo unspecified) | 4 (≈ 11.1 µM) | 1 (≈ 2.77 µM) | 16 (≈ 44.3 µM) | 2 (≈ 5.54 µM) | 8 (≈ 22.1 µM) | 4 (≈ 11.1 µM) | 31.4 | 40 | MIC (Candida albicans [13]): < 4 µg/mL; MFC (Candida albicans [14]): < 16 µg/mL
5 | Clc1ccc(OC(CCn2ccnc2)c2ccccc2)cc1 (stereo unspecified) | 32 (≈ 102 µM) | 4 (≈ 12.8 µM) | 16 (≈ 51.2 µM) | 2 (≈ 6.39 µM) | 4 (≈ 12.8 µM) | 4 (≈ 12.8 µM) | 221 | 84.9 | MIC (Candida albicans [12]): < 8 µg/mL; MFC (Candida albicans [15]): < 32 µg/mL
6 | O=[N+]([O-])c1ccc(OC(CCn2ccnc2)c2ccccc2)cc1 (stereo unspecified) | 32 (≈ 99 µM) |  | >128 | 32 (≈ 99 µM) | 32 (≈ 99 µM) | 32 (≈ 99 µM) | 102 | 97.2 | MIC (Candida parapsilosis [2]): 4 µg/mL (≈ 12.4 µM); MFC (Candida albicans [16]): < 128 µg/mL; MIC (Candida albicans [17]): < 64 µg/mL
7 | Clc1ccc(C(CCn2ccnc2)Oc2ccc(Cl)cc2Cl)cc1 (stereo unspecified) | 8 (≈ 21 µM) | 0.5 (≈ 1.31 µM) | 4 (≈ 10.5 µM) | 2 (≈ 5.24 µM) | 4 (≈ 10.5 µM) | 4 (≈ 10.5 µM) | 54 | 61 | MIC (Candida albicans [18]): < 4 µg/mL; MFC (Candida albicans [19]): < 8 µg/mL
8 | Cc1ccc(OC(CCn2ccnc2)c2ccccc2)cc1 (stereo unspecified) | 16 (≈ 54.7 µM) | 2 (≈ 6.84 µM) | 16 (≈ 54.7 µM) | 8 (≈ 27.4 µM) | 16 (≈ 54.7 µM) | 16 (≈ 54.7 µM) | 95.9 | 141 | MIC (Candida albicans [10]): 16 µg/mL (≈ 54.7 µM); MFC (Candida albicans [20]): < 16 µg/mL
9 | Clc1ccc(OC(CCn2ccnc2)c2ccccc2)c(Cl)c1 (stereo unspecified) | 8 (≈ 23 µM) | 2 (≈ 5.76 µM) | 8 (≈ 23 µM) | 4 (≈ 11.5 µM) | 8 (≈ 23 µM) | 8 (≈ 23 µM) | 96.7 | 56.5 | MIC (Candida albicans [12]): < 8 µg/mL; MFC (Candida albicans [21]): < 16 µg/mL
10 | CC(=O)N1CCN(c2ccc(OC[C@H]3CO[C@](Cn4ccnc4)(c4ccc(Cl)cc4Cl)O3)cc2)CC1 [KETOCONAZOLE] | 0.5 (≈ 0.941 µM) | 0.06 (≈ 0.113 µM) | 32 (≈ 60.2 µM) | 4 (≈ 7.53 µM) | 8 (≈ 15.1 µM) | 16 (≈ 30.1 µM) | 61.7 | 70 | MFC (Candida albicans [1]): < 32 µg/mL; MIC (Candida albicans [22]): < 16 µg/mL
11 | Fc1ccc(OC(CCn2ccnc2)c2ccccc2)c(F)c1 (stereo unspecified) | 32 (≈ 102 µM) | 8 (≈ 25.5 µM) | 128 (≈ 407 µM) |  | 64 (≈ 204 µM) | 64 (≈ 204 µM) | 298 | 219 | MFC (Candida albicans [9]): < 128 µg/mL; MIC50 (Candida albicans [23]): 32 µg/mL (≈ 102 µM); MIC (Candida albicans [24]): < 64 µg/mL
12 | Fc1ccc(C(CCn2ccnc2)Oc2ccc(Cl)cc2Cl)cc1 (stereo unspecified) | 4 (≈ 11 µM) | 0.5 (≈ 1.37 µM) | 8 (≈ 21.9 µM) | 2 (≈ 5.48 µM) | 4 (≈ 11 µM) | 8 (≈ 21.9 µM) | 33.5 | 43.3 | MIC (Candida albicans [18]): < 4 µg/mL; MFC (Candida albicans [14]): < 16 µg/mL
13 | OC(Cn1cncn1)(Cn1cncn1)c1ccc(F)cc1F [FLUCONAZOLE] | 8 (≈ 26.1 µM) | 0.5 (≈ 1.63 µM) |  | 2 (≈ 6.53 µM) | 64 (≈ 209 µM) |  | 385 | 316 | MIC (Candida albicans [25]): < 64 µg/mL; MFC (Candida albicans [26]): > 64 µg/mL
14 | CNCCC(Oc1ccc(C(F)(F)F)cc1)c1ccccc1 (stereo unspecified) [FLUOXETINE] | 64 (≈ 207 µM) | 8 (≈ 25.9 µM) |  | 64 (≈ 207 µM) | 128 (≈ 414 µM) |  | 25 | 33.3 | MFC (Candida albicans [27]): < 128 µg/mL; MIC (Candida albicans [28]): < 128 µg/mL
